Each molecule was assayed on Rattus norvegicus (assay: Hypolipidemic activity in COBBS-CD rat assessed as reduction in serum triglyceride level at 0.01% administered with chow diet after 5 days relative to control).
Assay type: functional
Design: scale not given: the % may be the effect or the level left
Method in brief: (§1)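 The compound was given in ground chow at 0.1, 0.03 or 0.01% w/w (about 100, 30 and 10 mg/kg) to male COBBS-CD rats (n=4; solvent-chow controls n=8) for 5 days ad libitum. Rats were killed by decapitation and blood collected. Serum triglycerides were assayed by an automated method and compared with controls; ± values are SD.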
`COC(=O)C(Oc1ccc(C)c(C)c1)c1ccc(Oc2ccc(Cl)cc2)cc1` (stereo not drawn) gave an Activity of 23%. For `COC(=O)C(Oc1ccc2ccccc2c1)c1ccc(Oc2ccc(Cl)cc2)cc1` (stereo not drawn), the Activity was 32%. Work on `COC(=O)C(Oc1ccc(Cl)cc1)c1ccc(Oc2ccc(C(C)(C)C)cc2)cc1` (stereo not drawn) yielded an Activity of 25%. `COC(=O)C(Oc1ccc(C2CCCCC2)cc1)c1ccc(Oc2ccc(C(C)(C)C)cc2)cc1` (stereo not drawn) gave an Activity of 29%. `COC(=O)C(Oc1ccc(Cl)cc1)c1ccc([S+]([O-])c2ccc(Cl)cc2)cc1` (stereo not drawn) gave an Activity of 12%. `COC(=O)C(Oc1ccc(F)cc1)c1ccc(Sc2ccc(Cl)cc2)cc1` (stereo not drawn) showed an Activity of 1%. For `COC(=O)C(Oc1ccc(Cl)cc1)(C(=O)OC)c1ccc(Oc2ccc(Cl)cc2)cc1`, the Activity was -2%. For `COC(=O)C(Oc1ccc(F)cc1)c1ccc(Oc2ccc(S(C)(=O)=O)cc2)cc1` (stereo not drawn), the Activity was 16%.

The molecules below were run on Rattus norvegicus (assay: Hypolipidemic activity in COBBS-CD rat assessed as reduction in serum sterol level at 0.01% administered with chow diet after 5 days relative to control).
Assay type: functional
Design: scale not given: the % may be the effect or the level left
Method in brief: (§2)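 Male COBBS-CD rats, four per treated group and eight per control group. The compound was mixed into ground rat chow at 0.1, 0.03 or 0.01% w/w (about 100, 30 and 10 mg/kg). Control chow received only the mixing solvent (methanol-chloroform 1:3 v/v). Food and water were ad libitum for 5 days, then rats were decapitated and blood collected. Serum sterols were measured by an automated method and expressed relative to controls; ± values are SD.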
Work on `COC(=O)C(Oc1ccc(C)c(C)c1)c1ccc(Oc2ccc(Cl)cc2)cc1` (stereo not drawn) yielded an Activity of 18%. With `COC(=O)C(Oc1ccc2ccccc2c1)c1ccc(Oc2ccc(Cl)cc2)cc1` (stereo not drawn) the Activity was 10%. `COC(=O)C(Oc1ccc(Cl)cc1)c1ccc(Oc2ccc(C(C)(C)C)cc2)cc1` (stereo not drawn) was tested, and the Activity was 17%. `COC(=O)C(Oc1ccc(C2CCCCC2)cc1)c1ccc(Oc2ccc(C(C)(C)C)cc2)cc1` (stereo not drawn) showed an Activity of -5%. With `COC(=O)C(Oc1ccc(Cl)cc1)c1ccc([S+]([O-])c2ccc(Cl)cc2)cc1` (stereo not drawn) the Activity was 15%. `COC(=O)C(Oc1ccc(F)cc1)c1ccc(Sc2ccc(Cl)cc2)cc1` (stereo not drawn) was tested, and the Activity was 21%. With `COC(=O)C(Oc1ccc(Cl)cc1)(C(=O)OC)c1ccc(Oc2ccc(Cl)cc2)cc1` the Activity was 9%. `COC(=O)C(Oc1ccc(F)cc1)c1ccc(Oc2ccc(S(C)(=O)=O)cc2)cc1` (stereo not drawn) was tested, and the Activity was -3%.

Each molecule was assayed on Rattus norvegicus (assay: Hypolipidemic activity in COBBS-CD rat assessed as reduction in serum triglyceride level at 0.1% administered with chow diet after 5 days relative to control).
Assay type: functional
Design: scale not given: the % may be the effect or the level left
Method in brief: as §1
In the case of `COC(=O)C(Oc1ccc(C)c(C)c1)c1ccc(Oc2ccc(Cl)cc2)cc1` (stereo not drawn), the Activity is reported as 63%. For `COC(=O)C(Oc1ccc2ccccc2c1)c1ccc(Oc2ccc(Cl)cc2)cc1` (stereo not drawn), the Activity was 55%. In the case of `COC(=O)C(Oc1ccc(Cl)cc1)c1ccc(Oc2ccc(C(C)(C)C)cc2)cc1` (stereo not drawn), the Activity is reported as 46%. Molecule `COC(=O)C(Oc1ccc(C2CCCCC2)cc1)c1ccc(Oc2ccc(C(C)(C)C)cc2)cc1` (stereo not drawn) has an Activity of 52%. With `COC(=O)C(Oc1ccc(Cl)cc1)c1ccc([S+]([O-])c2ccc(Cl)cc2)cc1` (stereo not drawn) the Activity was 55%. For `COC(=O)C(Oc1ccc(F)cc1)c1ccc(Sc2ccc(Cl)cc2)cc1` (stereo not drawn), the Activity was 36%. `COC(=O)C(Oc1ccc(Cl)cc1)(C(=O)OC)c1ccc(Oc2ccc(Cl)cc2)cc1` was tested, and the Activity was 63%. Molecule `COC(=O)C(Oc1ccc(F)cc1)c1ccc(Oc2ccc(S(C)(=O)=O)cc2)cc1` (stereo not drawn) has an Activity of 3%.

The molecules below were run on Rattus norvegicus (assay: Hypolipidemic activity in COBBS-CD rat assessed as reduction in serum triglyceride level at 0.03% administered with chow diet after 5 days relative to control).
Assay type: functional
Design: scale not given: the % may be the effect or the level left
Method in brief: as §1
Molecule `COC(=O)C(Oc1ccc(C)c(C)c1)c1ccc(Oc2ccc(Cl)cc2)cc1` (stereo not drawn) has an Activity of 45%. `COC(=O)C(Oc1ccc2ccccc2c1)c1ccc(Oc2ccc(Cl)cc2)cc1` (stereo not drawn) was tested, and the Activity was 44%. Molecule `COC(=O)C(Oc1ccc(Cl)cc1)c1ccc(Oc2ccc(C(C)(C)C)cc2)cc1` (stereo not drawn) has an Activity of 30%. For `COC(=O)C(Oc1ccc(C2CCCCC2)cc1)c1ccc(Oc2ccc(C(C)(C)C)cc2)cc1` (stereo not drawn), the Activity was 49%. Molecule `COC(=O)C(Oc1ccc(Cl)cc1)c1ccc([S+]([O-])c2ccc(Cl)cc2)cc1` (stereo not drawn) has an Activity of 35%. `COC(=O)C(Oc1ccc(F)cc1)c1ccc(Sc2ccc(Cl)cc2)cc1` (stereo not drawn) showed an Activity of 18%. `COC(=O)C(Oc1ccc(Cl)cc1)(C(=O)OC)c1ccc(Oc2ccc(Cl)cc2)cc1` gave an Activity of 48%. With `COC(=O)C(Oc1ccc(F)cc1)c1ccc(Oc2ccc(S(C)(=O)=O)cc2)cc1` (stereo not drawn) the Activity was -8%.

Each molecule was assayed on Rattus norvegicus (assay: Hypolipidemic activity in COBBS-CD rat assessed as reduction in serum sterol level at 0.1% administered with chow diet after 5 days relative to control).
Assay type: functional
Design: scale not given: the % may be the effect or the level left
Method in brief: as §2
Work on `COC(=O)C(Oc1ccc(C)c(C)c1)c1ccc(Oc2ccc(Cl)cc2)cc1` (stereo not drawn) yielded an Activity of 46%. `COC(=O)C(Oc1ccc2ccccc2c1)c1ccc(Oc2ccc(Cl)cc2)cc1` (stereo not drawn) was tested, and the Activity was 32%. For `COC(=O)C(Oc1ccc(Cl)cc1)c1ccc(Oc2ccc(C(C)(C)C)cc2)cc1` (stereo not drawn), the Activity was 7%. For `COC(=O)C(Oc1ccc(C2CCCCC2)cc1)c1ccc(Oc2ccc(C(C)(C)C)cc2)cc1` (stereo not drawn), the Activity was 33%. Molecule `COC(=O)C(Oc1ccc(Cl)cc1)c1ccc([S+]([O-])c2ccc(Cl)cc2)cc1` (stereo not drawn) has an Activity of 31%. In the case of `COC(=O)C(Oc1ccc(F)cc1)c1ccc(Sc2ccc(Cl)cc2)cc1` (stereo not drawn), the Activity is reported as 22%. `COC(=O)C(Oc1ccc(Cl)cc1)(C(=O)OC)c1ccc(Oc2ccc(Cl)cc2)cc1` showed an Activity of 32%. Work on `COC(=O)C(Oc1ccc(F)cc1)c1ccc(Oc2ccc(S(C)(=O)=O)cc2)cc1` (stereo not drawn) yielded an Activity of 10%.

The molecules below were run on Rattus norvegicus (assay: Hypolipidemic activity in COBBS-CD rat assessed as reduction in serum sterol level at 0.03% administered with chow diet after 5 days relative to control).
Assay type: functional
Design: scale not given: the % may be the effect or the level left
Method in brief: as §2
With `COC(=O)C(Oc1ccc(C)c(C)c1)c1ccc(Oc2ccc(Cl)cc2)cc1` (stereo not drawn) the Activity was 28%. `COC(=O)C(Oc1ccc2ccccc2c1)c1ccc(Oc2ccc(Cl)cc2)cc1` (stereo not drawn) gave an Activity of 15%. `COC(=O)C(Oc1ccc(Cl)cc1)c1ccc(Oc2ccc(C(C)(C)C)cc2)cc1` (stereo not drawn) showed an Activity of 11%. Molecule `COC(=O)C(Oc1ccc(C2CCCCC2)cc1)c1ccc(Oc2ccc(C(C)(C)C)cc2)cc1` (stereo not drawn) has an Activity of 16%. In the case of `COC(=O)C(Oc1ccc(Cl)cc1)c1ccc([S+]([O-])c2ccc(Cl)cc2)cc1` (stereo not drawn), the Activity is reported as 11%. For `COC(=O)C(Oc1ccc(F)cc1)c1ccc(Sc2ccc(Cl)cc2)cc1` (stereo not drawn), the Activity was 23%. Molecule `COC(=O)C(Oc1ccc(Cl)cc1)(C(=O)OC)c1ccc(Oc2ccc(Cl)cc2)cc1` has an Activity of 25%. `COC(=O)C(Oc1ccc(F)cc1)c1ccc(Oc2ccc(S(C)(=O)=O)cc2)cc1` (stereo not drawn) showed an Activity of -1%.

— ChEMBL document CHEMBL3244011, “(Aryloxy)[p-(aryloxy)phenyl]- and (aryloxy)[p-(arylthio)phenyl]acetic acids and esters as hypolipidemic agents” (1979)
